Source: ChEMBL document CHEMBL1153337, “Small molecule antagonists of the gonadotropin-releasing hormone (GnRH) receptor: structure-activity relationships of small heterocyclic groups appended to the 2-phenyl-4-piperazinyl-benzimidazole template” (Bioorg Med Chem Lett, 2009)
≈ marks a conversion by molar mass, not a printed value.

Assays:
[1] = molecular target: T1, Gonadotropin-releasing hormone receptor (Homo sapiens) (UniProt P30968); assay: Displacement of [125I]-(D-Trp6)-GnRH from human GnRH receptor at 50 nM
T1 sequence (whole entry): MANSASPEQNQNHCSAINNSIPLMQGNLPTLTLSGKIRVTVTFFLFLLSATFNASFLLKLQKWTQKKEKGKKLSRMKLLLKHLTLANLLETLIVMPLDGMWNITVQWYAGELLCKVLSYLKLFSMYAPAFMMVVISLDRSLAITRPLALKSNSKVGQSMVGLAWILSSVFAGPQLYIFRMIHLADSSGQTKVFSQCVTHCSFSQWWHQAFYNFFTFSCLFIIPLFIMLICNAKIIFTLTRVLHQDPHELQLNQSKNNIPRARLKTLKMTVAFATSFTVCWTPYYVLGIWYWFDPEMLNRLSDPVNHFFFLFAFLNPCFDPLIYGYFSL

[2] = molecular target: T2, Gonadotropin-releasing hormone receptor (Rattus norvegicus, UniProt P30969); assay: Displacement of [125I]-(D-Trp6)-GnRH from rat GnRH receptor
T2 sequence (P30969 whole entry): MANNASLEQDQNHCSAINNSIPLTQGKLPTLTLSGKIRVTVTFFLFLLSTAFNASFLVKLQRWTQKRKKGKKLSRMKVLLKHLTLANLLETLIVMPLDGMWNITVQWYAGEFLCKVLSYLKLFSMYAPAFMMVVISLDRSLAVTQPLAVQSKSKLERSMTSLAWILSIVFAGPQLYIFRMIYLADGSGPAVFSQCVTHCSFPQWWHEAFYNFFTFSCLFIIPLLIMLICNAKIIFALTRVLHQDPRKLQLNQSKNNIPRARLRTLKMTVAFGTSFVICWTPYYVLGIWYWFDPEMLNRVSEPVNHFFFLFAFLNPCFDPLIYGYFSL
In short: (§1)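 Competition binding at overexpressed human or rat GnRH receptors against 125I-(D-Trp6)-GnRH; IC50 averaged from two independent experiments run in triplicate.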

[3] = molecular target: T3, Gonadotropin-releasing hormone receptor (Homo sapiens, UniProt P30968); assay: Displacement of [125I]-(D-Trp6)-GnRH from human GnRH receptor; in short: as §1
T3 sequence (P30968 whole entry): T1 sequence (whole entry)

CYP2D6 = CYP2D6 (Homo sapiens, UniProt P10635); assay: Inhibition of CYP2D6 at 3 uM; assay type: ADME
Chain of CYP2D6 (P10635 whole entry): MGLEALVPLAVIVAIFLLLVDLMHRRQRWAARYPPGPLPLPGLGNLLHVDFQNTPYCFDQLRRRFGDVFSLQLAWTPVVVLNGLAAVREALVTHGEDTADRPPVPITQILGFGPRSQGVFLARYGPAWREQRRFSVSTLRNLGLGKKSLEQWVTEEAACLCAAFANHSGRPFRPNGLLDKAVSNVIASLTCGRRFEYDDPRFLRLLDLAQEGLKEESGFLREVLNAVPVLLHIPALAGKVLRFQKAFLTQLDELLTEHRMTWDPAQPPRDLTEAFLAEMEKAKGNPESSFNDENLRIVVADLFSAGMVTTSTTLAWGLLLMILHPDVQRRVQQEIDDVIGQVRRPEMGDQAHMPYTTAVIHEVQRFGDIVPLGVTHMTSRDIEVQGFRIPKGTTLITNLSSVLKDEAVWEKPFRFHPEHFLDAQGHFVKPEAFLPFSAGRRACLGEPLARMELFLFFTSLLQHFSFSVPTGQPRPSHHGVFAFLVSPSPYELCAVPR

Rattus norvegicus [4] = assay: AUC (0 to alpha) in orchidectomized Sprague-Dawley rat at 20 mg/kg, po after 1 day; assay type: ADME, organism-based, Plasma; design: dose 20 mg/kg, route oral; conditions: in vivo, 24 h
In short: (§2)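 Orchidectomized SD rats, single oral dose of 20 mg/kg in 0.4 N HCl/2% TWEEN 80; iv arm 1 mg/kg in 20% DMSO/PEG 200 for bioavailability; one-day PK study.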

CYP3A4 = CYP3A4 (Homo sapiens, UniProt P08684); assay: Inhibition of CYP3A4 at 3 uM; assay type: ADME
Chain of CYP3A4 (P08684 whole entry): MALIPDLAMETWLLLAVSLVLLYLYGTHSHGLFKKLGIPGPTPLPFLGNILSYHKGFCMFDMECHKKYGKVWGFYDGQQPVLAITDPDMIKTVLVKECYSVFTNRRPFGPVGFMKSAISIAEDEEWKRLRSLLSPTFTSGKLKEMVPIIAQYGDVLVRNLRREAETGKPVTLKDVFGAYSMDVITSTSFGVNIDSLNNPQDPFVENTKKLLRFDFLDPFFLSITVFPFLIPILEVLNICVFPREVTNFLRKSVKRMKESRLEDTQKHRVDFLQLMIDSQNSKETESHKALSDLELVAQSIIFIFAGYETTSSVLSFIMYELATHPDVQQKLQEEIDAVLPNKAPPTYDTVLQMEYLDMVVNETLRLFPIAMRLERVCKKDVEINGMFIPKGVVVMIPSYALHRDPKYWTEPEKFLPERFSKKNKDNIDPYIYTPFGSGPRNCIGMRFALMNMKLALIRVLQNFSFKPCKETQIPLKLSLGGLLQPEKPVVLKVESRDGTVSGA

Rattus norvegicus [5] = assay: Oral bioavailability in orchidectomized Sprague-Dawley rat at 20 mg/kg after 1 day; assay type: ADME, organism-based; conditions: in vivo, 24 h; in short: as §2
[6] = Half life in orchidectomized Sprague-Dawley rat at 20 mg/kg, po after 1 day; assay type: ADME, organism-based; design: dose 20 mg/kg, route oral; conditions: male, in vivo; in short: as §2
[7] = Reduction in leutinizing hormone release in (D-Trp6)-GnRH-stimulated rat primary pituitary cells by RIA; assay type: functional, cell-based; conditions: Pituitary gland cell
In short: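 Primary rat pituitary cells stimulated with (D-Trp6)-GnRH; compound-driven reduction of LH release read as IC50.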

[8] = Solubility at pH 7.4; assay type: physicochemical; conditions: buffer
CYP2C9 = CYP2C9 (Homo sapiens, UniProt P11712); assay: Inhibition of CYP2C9 at 3 uM; assay type: ADME
Chain of CYP2C9 (P11712 whole entry): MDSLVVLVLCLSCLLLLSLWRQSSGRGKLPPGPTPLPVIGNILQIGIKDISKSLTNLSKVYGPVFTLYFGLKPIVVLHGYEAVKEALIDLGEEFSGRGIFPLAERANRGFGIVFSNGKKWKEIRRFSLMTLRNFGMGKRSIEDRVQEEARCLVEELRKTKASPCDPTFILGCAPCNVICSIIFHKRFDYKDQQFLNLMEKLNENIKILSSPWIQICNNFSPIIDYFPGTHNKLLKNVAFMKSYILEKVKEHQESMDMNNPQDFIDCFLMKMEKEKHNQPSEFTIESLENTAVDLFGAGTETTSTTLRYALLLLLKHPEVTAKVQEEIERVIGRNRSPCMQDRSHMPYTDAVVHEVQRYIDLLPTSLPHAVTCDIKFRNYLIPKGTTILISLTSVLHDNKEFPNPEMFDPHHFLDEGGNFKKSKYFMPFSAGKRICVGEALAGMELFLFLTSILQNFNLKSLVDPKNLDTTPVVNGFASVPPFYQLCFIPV

[9] = Half life in orchidectomized Sprague-Dawley rat at 1 mg/kg, iv after 1 day; assay type: ADME, organism-based; design: dose 1 mg/kg, route intravenous; conditions: male, in vivo
In short: (§3)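 Orchidectomized SD rats, single iv dose of 1 mg/kg in 20% DMSO/PEG 200; one-day PK study.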

[10] = Metabolic stability in rat liver microsomes assessed as half life; assay type: ADME, Microsome
[11] = molecular target: T3, Gonadotropin-releasing hormone receptor; assay: Antagonist activity at human recombinant GnRH receptor expressed in HEK293 cells assessed as reduction in (D-Trp6)-GnRH-stimulated IP production by whole cell assay; assay type: functional, cell-based
In short: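 Whole-cell assay, cells stimulated with (D-Trp6)-GnRH; compound-driven reduction of inositol phosphate read as IC50.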

[12] = Volume of distribution at steady state in orchidectomized Sprague-Dawley rat at 1 mg/kg, iv after 1 day; assay type: ADME, organism-based; design: dose 1 mg/kg, route intravenous; conditions: male, in vivo, read-out: Vdss; in short: as §3
[13] = Metabolic stability in rat liver microsomes assessed as compound remaining at 1 uM after 15 mins; assay type: ADME, Microsome; conditions: read-out: Stability

| Compound | Activity [1] [%] | IC50 [2] [nM] | IC50 [3] [nM] | also measured |
| --- | --- | --- | --- | --- |
| CC(C)(C)c1ccc(-c2nc3c(N4CCN(Cc5ccco5)CC4)cccc3[nH]2)cc1 | 12 | – | – | – |
| CCc1nc(C)c(CN2CCN(c3cccc4[nH]c(-c5ccc(C(C)(C)C)cc5)nc34)CC2)o1 | – | 320 | 37 | – |
| Cc1n[nH]c(C)c1CN1CCN(c2cccc3[nH]c(-c4ccc(C(C)(C)C)cc4)nc23)CC1 | – | – | 68 | – |
| CCCn1c(CC)nc(C)c1CN1CCN(c2cccc3[nH]c(-c4ccc(C(C)(C)C)cc4)nc23)CC1 | – | 120 | 57 | – |
| CCCn1c(CC)nc(CN2CCN(c3cccc4[nH]c(-c5ccc(C(C)(C)C)cc5)nc34)CC2)c1C | – | 57 | 29 | – |
| CCn1nc(CN2CCN(c3cccc4[nH]c(-c5ccc(C(C)(C)C)cc5)nc34)CC2)cc1C | 32 | – | – | – |
| CCc1nc(CN2CCN(c3cccc4[nH]c(-c5ccc(C(C)(C)C)cc5)nc34)CC2)cn1CC | – | 69 | 11 | – |
| CCCn1cc(CN2CCN(c3cccc4[nH]c(-c5ccc(C(C)(C)C)cc5)nc34)CC2)nc1C | – | 41 | 18 | inhibition at 3 µM (CYP2D6): 13%; AUC (Rattus norvegicus [4]): 3830 ng·h/mL; inhibition at 3 µM (CYP3A4): 85%; F (Rattus norvegicus [5]): 100%; half-life [6]: 174 min; IC50 [7]: 240 nM; solubility [8]: 55 µg/mL (≈ 117 µM); inhibition at 3 µM (CYP2C9): 19%; half-life [9]: 54 min; half-life [10]: 25 min; IC50 [11]: 43 nM; Vd [12]: 0.2 L/kg |
| CCCCc1nc(CN2CCN(c3cccc4[nH]c(-c5ccc(C(C)(C)C)cc5)nc34)CC2)cn1C | – | 58 | 26 | – |
| CCCn1cnc(CN2CCN(c3cccc4[nH]c(-c5ccc(C(C)(C)C)cc5)nc34)CC2)c1C | – | 47 | 12 | – |
| CCc1nc(C)c(CN2CCN(c3cccc4[nH]c(-c5ccc(C(C)(C)C)cc5)nc34)CC2)s1 | – | 120 | 20 | – |
| Cn1nccc1CN1CCN(c2cccc3[nH]c(-c4ccc(C(C)(C)C)cc4)nc23)CC1 | 25 | – | – | – |
| CCCCn1cnc(CN2CCN(c3cccc4[nH]c(-c5ccc(C(C)(C)C)cc5)nc34)CC2)c1C | – | 49 | 46 | inhibition at 3 µM (CYP2D6): 21%; inhibition at 3 µM (CYP3A4): 84%; IC50 [7]: 570 nM; solubility [8]: 3 µg/mL (≈ 6.19 µM); inhibition at 3 µM (CYP2C9): 53%; half-life [10]: > 30 min; IC50 [11]: 71 nM |
| CCc1nc(CN2CCN(c3cccc4[nH]c(-c5ccc(C(C)(C)C)cc5)nc34)CC2)c(C)o1 | – | 550 | 27 | – |
| CCc1cc(CN2CCN(c3cccc4[nH]c(-c5ccc(C(C)(C)C)cc5)nc34)CC2)nn1C | – | 350 | 43 | – |
| Cc1ccc(CN2CCN(c3cccc4[nH]c(-c5ccc(C(C)(C)C)cc5)nc34)CC2)o1 | – | – | 705 | – |
| Cc1nc(CN2CCN(c3cccc4[nH]c(-c5ccc(C(C)(C)C)cc5)nc34)CC2)cn1C | – | 34 | 10 | inhibition at 3 µM (CYP2D6): 3%; inhibition at 3 µM (CYP3A4): 66%; IC50 [7]: 300 nM; solubility [8]: 51 µg/mL (≈ 115 µM); inhibition at 3 µM (CYP2C9): 12%; half-life [10]: 9 min; IC50 [11]: 23 nM |
| Cc1c(CN2CCN(c3cccc4[nH]c(-c5ccc(C(C)(C)C)cc5)nc34)CC2)ncn1C(C)C | – | 61 | 19 | – |
| CCc1nc(C)sc1CN1CCN(c2cccc3[nH]c(-c4ccc(C(C)(C)C)cc4)nc23)CC1 | 26 | – | – | – |
| CC(C)(C)c1ccc(-c2nc3c(N4CCN(Cc5ccoc5)CC4)cccc3[nH]2)cc1 | 20 | – | – | – |
| Cn1cnc(CN2CCN(c3cccc4[nH]c(-c5ccc(C(C)(C)C)cc5)nc34)CC2)c1 | – | 98 | 33 | – |
| Cc1nc(CN2CCN(c3cccc4[nH]c(-c5ccc(C(C)(C)C)cc5)nc34)CC2)c[nH]1 | – | 28 | 7.5 | inhibition at 3 µM (CYP2D6): 14%; inhibition at 3 µM (CYP3A4): 85%; IC50 [7]: 250 nM; solubility [8]: 46 µg/mL (≈ 107 µM); inhibition at 3 µM (CYP2C9): 23%; half-life [10]: > 30 min; IC50 [11]: 44 nM |

| Compound | Activity [1] [%] | IC50 [2] [nM] | IC50 [3] [nM] | also measured |
| --- | --- | --- | --- | --- |
| CCn1cc(CN2CCN(c3cccc4[nH]c(-c5ccc(C(C)(C)C)cc5)nc34)CC2)nc1C | – | 51 | 10 | – |
| CCc1nc(CN2CCN(c3cccc4[nH]c(-c5ccc(C(C)(C)C)cc5)nc34)CC2)cn1C | – | 78 | 18 | – |
| Cc1nn(C)c(C)c1CN1CCN(c2cccc3[nH]c(-c4ccc(C(C)(C)C)cc4)nc23)CC1 | – | 450 | 38 | – |
| Cc1nc(C)c(CN2CCN(c3cccc4[nH]c(-c5ccc(C(C)(C)C)cc5)nc34)CC2)o1 | – | 740 | 31 | – |
| CC(C)(C)c1ccc(-c2nc3c(N4CCN(Cc5ccc[nH]5)CC4)cccc3[nH]2)cc1 | 7 | – | – | – |
| CCn1cc(CN2CCN(c3cccc4[nH]c(-c5ccc(C(C)(C)C)cc5)nc34)CC2)c(=O)[nH]c1=O | – | – | – | inhibition at 3 µM (CYP2D6): 0%; inhibition at 3 µM (CYP3A4): 74%; IC50 [7]: 59 nM; remaining at 0.25 h, 1 µM [13]: 12%; solubility [8]: 13 µg/mL (≈ 26.7 µM); inhibition at 3 µM (CYP2C9): 34%; half-life [10]: 5 min |
| CC(C)(C)c1ccc(-c2nc3c(N4CCN(Cc5cccs5)CC4)cccc3[nH]2)cc1 | 24 | – | – | – |
| CC(C)(C)c1ccc(-c2nc3c(N4CCN(Cc5ccsc5)CC4)cccc3[nH]2)cc1 | 6 | – | – | – |
| CC(C)(C)c1ccc(-c2nc3c(N4CCN(Cc5nccs5)CC4)cccc3[nH]2)cc1 | 26 | – | – | – |
| CCCCn1cnc(C)c1CN1CCN(c2cccc3[nH]c(-c4ccc(C(C)(C)C)cc4)nc23)CC1 | 67 | – | – | – |
| Cc1cc(CN2CCN(c3cccc4[nH]c(-c5ccc(C(C)(C)C)cc5)nc34)CC2)nn1C | – | – | 83 | – |
| Cc1cc(CN2CCN(c3cccc4[nH]c(-c5ccc(C(C)(C)C)cc5)nc34)CC2)n(C)n1 | – | 310 | 23 | – |
| CCc1nc(CN2CCN(c3cccc4[nH]c(-c5ccc(C(C)(C)C)cc5)nc34)CC2)c(C)n1CC | – | 49 | 8 | IC50 [7]: 296 nM; solubility [8]: 25 µg/mL (≈ 51.6 µM); half-life [10]: 12 min; IC50 [11]: 13 nM |
| Cn1cccc1CN1CCN(c2cccc3[nH]c(-c4ccc(C(C)(C)C)cc4)nc23)CC1 | 6 | – | – | – |
| CCCCc1nc(C)c(CN2CCN(c3cccc4[nH]c(-c5ccc(C(C)(C)C)cc5)nc34)CC2)s1 | 4 | – | – | – |
| CC(C)(C)c1ccc(-c2nc3c(N4CCN(Cc5ncc[nH]5)CC4)cccc3[nH]2)cc1 | 40 | – | – | – |
| CC(C)(C)c1ccc(-c2nc3c(N4CCN(Cc5cnc[nH]5)CC4)cccc3[nH]2)cc1 | – | 290 | 21 | – |
| CCc1cc(CN2CCN(c3cccc4[nH]c(-c5ccc(C(C)(C)C)cc5)nc34)CC2)n(C)n1 | – | 250 | 22 | – |
| Cc1nc(C)c(CN2CCN(c3cccc4[nH]c(-c5ccc(C(C)(C)C)cc5)nc34)CC2)s1 | – | – | 27 | – |
| Cc1ncoc1CN1CCN(c2cccc3[nH]c(-c4ccc(C(C)(C)C)cc4)nc23)CC1 | – | 850 | 90 | – |
| Cc1nc(CN2CCN(c3cccc4[nH]c(-c5ccc(C(C)(C)C)cc5)nc34)CC2)c(C)s1 | – | – | 21 | – |
